Our source for the inhibition, IC50 and Ki values is ChEMBL document CHEMBL3588778, “Synthesis and biological evaluation of spirocyclic antagonists of CCR2 (chemokine CC receptor subtype 2)” (Bioorg Med Chem, 2015).

In general, inhibition refers to the change of the read-out against control, counted positive when it falls. One may read the IC50 as the concentration that gives 50% inhibition. For orientation: Ki means the equilibrium dissociation constant of an inhibitor or competing ligand from its target. Read a high Ki as lower affinity.

Test [1] deals with T1, C-C chemokine receptor type 2 (Homo sapiens, UniProt P41597). Nature of the test: Displacement of [125I]-CCL2 from human CCR2 expressed in U2OS cells at 1 uM incubated for 150 mins by scintillation spectrometry. The test is classed as cell-based. The method, boiled down:
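Membranes (15 µg protein) from U2OS cells stably expressing human CCR2 were incubated with 0.1 nM 125I-CCL2 for 150 min at 37 C. Buffer was 50 mM Tris-HCl pH 7.4 with 5 mM MgCl2 and 0.1% CHAPS. Test compound was 1 µM and nonspecific binding was defined with 10 µM INCB3344. Bound ligand was separated by filtration on PEI-coated GF/B filters and counted by scintillation. Result given as % displacement.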
(Displacement assays read how much labelled ligand stays bound in the presence of the test substance.)
Target sequence in this assay (P41597 whole entry, looked up): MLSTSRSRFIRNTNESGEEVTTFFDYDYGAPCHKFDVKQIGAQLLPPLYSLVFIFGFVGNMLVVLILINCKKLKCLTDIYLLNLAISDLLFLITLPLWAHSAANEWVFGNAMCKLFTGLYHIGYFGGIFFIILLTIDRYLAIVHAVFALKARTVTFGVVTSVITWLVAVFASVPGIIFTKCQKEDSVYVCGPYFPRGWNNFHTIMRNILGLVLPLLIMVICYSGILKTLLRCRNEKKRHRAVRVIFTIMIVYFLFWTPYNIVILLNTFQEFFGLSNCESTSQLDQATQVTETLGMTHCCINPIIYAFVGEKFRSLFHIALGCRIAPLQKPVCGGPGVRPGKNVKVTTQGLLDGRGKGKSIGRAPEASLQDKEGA

Test [2] deals with T1, C-C chemokine receptor type 2. In words: Antagonist activity against human CCR2B expressed in Chem-1 cells assessed as inhibition of human CCL2-induced intracellular calcium flux incubated for 10 mins by Fluo-4 AM dye based intracellular calcium flux assay. The test is classed as functional, cell-based. (A change in cytosolic calcium serves as a functional read-out for many receptors and channels.)
Target sequence in this assay (P41597 whole entry): as the sequence (P41597 whole entry, looked up) above

For test [3], the target named is C-C chemokine receptor type 2 (Mus musculus, UniProt P51683). In words: Antagonist activity against mouse CCR2B expressed in human U2OS cells co-expressing beta-arrestin assessed as inhibition of mouse CCL2-induced beta-arrestin recruitment pre-incubated for 10 mins before mouse CCL2 stimulation for 90 mins by luminescence based assay. Format: cell-based.
The target in test [4] is T1, C-C chemokine receptor type 2. Nature of the test: Displacement of [125I]-CCL2 from human CCR2 expressed in U2OS cells incubated for 150 mins by scintillation spectrometry. Format: cell-based.
Target sequence in this assay (P41597 whole entry): as the sequence (P41597 whole entry, looked up) above

Chain of C-C chemokine receptor type 2 (Mus musculus, UniProt P51683) (P51683 whole entry): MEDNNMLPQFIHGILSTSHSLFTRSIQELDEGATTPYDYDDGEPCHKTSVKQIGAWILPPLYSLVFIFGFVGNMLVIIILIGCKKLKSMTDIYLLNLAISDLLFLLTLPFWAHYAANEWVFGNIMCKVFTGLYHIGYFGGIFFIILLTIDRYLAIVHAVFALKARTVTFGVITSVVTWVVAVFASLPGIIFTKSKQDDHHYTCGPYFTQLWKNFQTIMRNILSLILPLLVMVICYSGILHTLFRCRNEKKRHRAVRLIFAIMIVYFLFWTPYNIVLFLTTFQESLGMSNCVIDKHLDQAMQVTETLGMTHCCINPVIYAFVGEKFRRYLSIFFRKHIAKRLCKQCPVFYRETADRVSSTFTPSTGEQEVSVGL

For `CC1Cc2ccccc2C2(CCN(CCCC(=O)NCc3cc(F)cc(C(F)(F)F)c3)CC2)O1` (stereo not given), the inhibition in test [1] is -10%. Also, the IC50 in test [2] was 12 µM; in test [3], > 30 µM.
In test [4], `Cc1ccc(-c2ccc3c(c2)C=C(C(=O)Nc2ccc(C[N+](C)(C)C4CCOCC4)cc2)CCC3)cc1` gave a Ki of 0.002 µM. The half-inhibitory concentration (IC50) in test [3] came out at 23 µM.
For `O=C(NCc1cc(C(F)(F)F)cc(C(F)(F)F)c1)C(CCN1CCC2(CC1)OCCc1ccccc12)c1ccc(F)cc1` (stereo not given), the inhibition in test [1] was 25%. The IC50 was determined as 0.089 µM in test [2] and 11.2 µM in test [3].
On to `O=C(CCCN1CCC2(CC1)OCCc1ccccc12)NCc1cc(C(F)(F)F)cc(C(F)(F)F)c1`, for which, in test [1], the inhibition amounted to 10%. Further, the IC50 in test [2] amounted to 0.684 µM; in test [3], 24 µM.
Regarding `O=C(NCc1cc(F)cc(C(F)(F)F)c1)C(CCN1CCC2(CC1)OCCc1ccccc12)c1ccc(F)cc1` (stereo not given), in test [1], the inhibition came out at 7%. For the same compound, the 50% inhibitory concentration (IC50) was found to be 0.173 µM in test [2] and 3.63 µM in test [3].
For `O=C(CCCN1CCC2(CC1)OCCc1ccccc12)NCc1cc(F)cc(C(F)(F)F)c1`, in test [1], the inhibition was 4%. Further, the IC50 was 0.18 µM in test [2] and > 30 µM in test [3].
Turning to `O=C(NCc1cc(C(F)(F)F)cc(C(F)(F)F)c1)C(CCN1CCC2(CC1)OCCc1ccccc12)C1CC1` (stereo not given), the half-inhibitory concentration (IC50) is 0.017 µM in test [2] and 3.3 µM in test [3].
Turning to `COc1ccc2c(c1)CCOC21CCN(CCCC(=O)NCc2cc(C(F)(F)F)cc(C(F)(F)F)c2)CC1`, the inhibition in test [1] was found to be 1%. The IC50 was 1.24 µM in test [2] and 18 µM in test [3].
For the compound `O=C(NCc1cc(F)cc(C(F)(F)F)c1)C(CCN1CCC2(CC1)OCCc1cc(O)ccc12)c1ccc(F)cc1` (stereo not given), the values for the IC50 in test [2] and in test [3] were 6.1 µM and > 30 µM, respectively.
`CC1Cc2ccccc2C2(CCN(CCC(C(=O)NCc3cc(C(F)(F)F)cc(C(F)(F)F)c3)c3ccc(F)cc3)CC2)O1` (stereo not given): the inhibition in test [1] is 0%. The values for the IC50 in test [2] and in test [3] were 0.462 µM and 3.67 µM, respectively.
Turning to `COc1ccc2c(c1)CCOC21CCN(CCCC(=O)NCc2cc(F)cc(C(F)(F)F)c2)CC1`, in test [1], the inhibition is -1%. In addition, the IC50 is 0.318 µM in test [2] and > 30 µM in test [3].
Consider `COc1ccc2c(c1)CCOC21CCN(CCC(C(=O)NCc2cc(F)cc(C(F)(F)F)c2)c2ccc(F)cc2)CC1` (stereo not given), for which the inhibition in test [1] was -7%. Besides, the IC50 in test [2] was 0.353 µM; in test [3] it was 4.63 µM.
As to `CC1Cc2ccccc2C2(CCN(CCC(C(=O)NCc3cc(F)cc(C(F)(F)F)c3)c3ccc(F)cc3)CC2)O1` (stereo not given), the inhibition in test [1] amounted to 9%. Also, the IC50 amounted to 1.6 µM in test [2] and 8.01 µM in test [3].
As to `COc1ccc2c(c1)CCOC21CCN(CCC(C(=O)NCc2cc(C(F)(F)F)cc(C(F)(F)F)c2)c2ccc(F)cc2)CC1` (stereo not given), the IC50 in test [2] is 0.163 µM; in test [3] it was 4.16 µM.
With `CC1Cc2ccccc2C2(CCN(CCCC(=O)NCc3cc(C(F)(F)F)cc(C(F)(F)F)c3)CC2)O1` (stereo not given), the IC50 in test [2] stood at 7.54 µM; in test [3] it was 7.9 µM.
